Results taken from ChEMBL document CHEMBL1122622, “Carbocyclic analogues of xylofuranosylpurine nucleosides. Synthesis and antitumor activity” (J Med Chem, 1984).

Substrate: Nc1ncnc2c1ncn2[C@@H]1O[C@H](CO)[C@@H](O)[C@H]1O
Assay: Compound was evaluated for the kinetic constant on adenosine deaminase and expressed as Km
In short: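 Calf intestinal adenosine deaminase (type III). Adenosine was mixed with a range of test compound concentrations in 1 mL 0.05 M phosphate buffer, pH 7.5, at 25 °C. Reactions were started with 20 milliunits of enzyme, and deamination was followed as the fall in absorbance at 265 nm. Kinetic constants came from Wilkinson analysis, with each point the mean of triplicates.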

B1: Adenosine deaminase (Mus musculus), P03958 (protein)
chain: MAQTPAFNKPKVELHVHLDGAIKPETILYFGKKRGIALPADTVEELRNIIGMDKPLSLPGFLAKFDYYMPVIAGCREAIKRIAYEFVEMKAKEGVVYVEVRYSPHLLANSKVDPMPWNQTEGDVTPDDVVDLVNQGLQEGEQAFGIKVRSILCCMRHQPSWSLEVLELCKKYNQKTVVAMDLAGDETIEGSSLFPGHVEAYEGAVKNGIHRTVHAGEVGSPEVVREAVDILKTERVGHGYHTIEDEALYNRLLKENMHFEVCPWSSYLTGAWDPKTTHAVVRFKNDKANYSLNTDDPLIFKSTLDTDYQMTKKDMGFTEEEFKRLNINAAKSSFLPEEEKKELLERLYREYQ
With B1 the Km was 7.8 µM.
